Data from publication PMC12462367 (RSC Advances, 2025).
Converted amounts (≈) assume the structure as drawn.

Assays:
[1] = system: S. aureus ATCC 29213; assay: MIC, broth microdilution; assay type: cell-based; details: Staphylococcus aureus, ATCC29213, read-out: Minimum inhibitory concentration (MIC), S. aureus ATCC 29213
Procedure, shortened: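 Broth microdilution following CLSI guidelines. Strain grown in Mueller–Hinton broth with shaking at 37 °C for about 5 h, then diluted to ~10^5 CFU mL−1 in wells. Test compound serially diluted over 0.05–256 μg mL−1, and plates incubated 37 °C for 18 h. MIC taken as the lowest concentration with no visible growth. Run in triplicate.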

[2] = system: S. aureus MRSA2; assay: MIC, broth microdilution; assay type: cell-based, Staphylococcus aureus; details: for MIC: Staphylococcus aureus, MRSA2, read-out: Minimum inhibitory concentration (MIC), S. aureus MRSA2
Procedure, shortened: (§1)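 Broth microdilution per CLSI. Strains were grown in Mueller–Hinton broth on a shaker at 37 °C for about 5 h, then diluted to ~10^5 CFU mL−1. Test compound was serially diluted (0.05–256 μg mL−1), and plates were incubated at 37 °C for 18 h. MIC is the lowest concentration with no visible growth. Run in triplicate.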

[3] = system: E. coli ATCC 25922; assay: MIC, broth microdilution; assay type: cell-based, Escherichia coli; details: 16–24 h
Procedure, shortened: as §1

[4] = system: B. subtilis ATCC6633; assay: MIC, broth microdilution; assay type: cell-based
Procedure, shortened: as §1

[5] = system: B. cereus CMCC63303; assay: MIC, broth microdilution; assay type: cell-based
Procedure, shortened: as §1

[6] = system: L. monocytogenes CICC21662; assay: MIC, broth microdilution; assay type: cell-based
Procedure, shortened: as §1

[7] = system: E. faecalis ATCC29212; assay: MIC, broth microdilution; assay type: cell-based
Procedure, shortened: as §1

[8] = system: S. aureus LN38; assay: MIC, broth microdilution; assay type: cell-based, Staphylococcus aureus
Procedure, shortened: as §1

[9] = Cytotoxicity assay; assay type: cell-based; details: human, HK-2 cells
[10] = Cytotoxicity assay; assay type: cell-based; details: human, LO2 cells
[11] = system: rabbit red blood cells; assay: Hemolysis assay; assay type: cell-based
Procedure, shortened: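 Test compound in PBS was mixed 1:1 with 4% defibrinated rabbit erythrocytes in PBS (final 2–256 μg mL−1) at 37 °C. Cells were pelleted (1000×g, 5 min) and supernatant absorbance read at 490 nm. Hemolysis % = (sample − PBS)/(Triton − PBS), with 1% Triton X-100 as positive and sterile PBS as negative reference. Triplicate.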

[12] = system: S. aureus ATCC 29213; assay: Time-killing kinetics; assay type: cell-based, Staphylococcus aureus
[13] = system: S. aureus ATCC 29213; assay: Drug resistance study; assay type: cell-based, Staphylococcus aureus; details: sub-MIC passage 28 days
[14] = system: S. aureus MRSA2 biofilm; assay: Biofilm formation inhibition; assay type: cell-based, Staphylococcus aureus; details: 64 μg mL^−1 (8 × MIC)
Procedure, shortened: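 S. aureus MRSA2 was diluted 1:100 in TSB with 1% (w/v) glucose and incubated with test compound (256–2 μg mL−1) for 24 h at 37 °C; DMSO-matched controls. Wells were rinsed with PBS three times, air-dried, stained with 0.1% crystal violet for 15 min, destained with 95% ethanol and read at 595 nm. Inhibition % = (ODcontrol − ODsample)/ODcontrol × 100. Triplicate.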

[15] = system: S. aureus MRSA2 mature biofilm; assay: Mature biofilm eradication; assay type: cell-based, Staphylococcus aureus; details: 128 μg mL^−1 (16 × MIC), 24 hours treatment
[16] = system: TNF-α in LPS-stimulated RAW 264.7 macrophages; assay: TNF-α release, LPS-stimulated macrophages; assay type: cell-based
[17] = system: IL-6 in LPS-stimulated RAW 264.7 macrophages; assay: IL-6 secretion, LPS-stimulated macrophages; assay type: cell-based; details: Mus musculus, RAW264.7, read-out: inhibition of IL-6 secretion
Procedure, shortened: (§2)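 RAW 264.7 cells (5 × 10^4 per well) were allowed to adhere overnight in DMEM with 10% FBS. Cells were pretreated with test compound for 2 h, then stimulated with LPS (e.g., 100 ng mL−1) for 24 h at 37 °C, 5% CO2. IL-6 and IL-1β in culture supernatants were measured by ELISA. Vehicle controls (e.g., 0.1% DMSO); ≥3 biological replicates.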

[18] = system: IL-1β in LPS-stimulated RAW 264.7 macrophages; assay: IL-1β production, LPS-stimulated macrophages; assay type: cell-based; details: Mus musculus, RAW264.7, read-out: inhibition of IL-1β production
Procedure, shortened: as §2

[19] = system: NO in LPS-stimulated RAW 264.7 macrophages; assay: Nitric oxide production, LPS-stimulated macrophages; assay type: cell-based; details: 128 μg mL^−1
Procedure, shortened: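 Murine RAW 264.7 macrophages (5 × 10^4 per well, DMEM with 10% FBS) were allowed to adhere overnight. Cells were pretreated with test compound for 2 h, then exposed to LPS (e.g., 100 ng mL−1) for 24 h at 37 °C under 5% CO2. Nitric oxide in culture supernatants was measured with a commercial detection kit. Vehicle controls (e.g., 0.1% DMSO); ≥3 biological replicates.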

[20] = system: S. aureus ATCC 29213; assay: Membrane permeability assay; assay type: cell-based, Staphylococcus aureus; details: 4 × MIC (32 μg mL^−1); 2 hours
[21] = system: S. aureus ATCC 29213; assay: Membrane potential assay; assay type: cell-based, Staphylococcus aureus
Procedure, shortened: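 S. aureus ATCC 29213 was grown overnight, brought to log phase (OD600 = 0.4), pelleted and resuspended in PBS at 10^6–10^7 CFU mL−1. Cells were exposed to test compound or 10 μM CCCP (depolarization control) for 15 min at room temperature in the dark. DiOC2(3) (BacLight kit) was then added for 30 min under the same conditions; red/green fluorescence ratio recorded. Triplicate.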

[22] = system: S. aureus ATCC 29213; assay: Protein leakage; assay type: cell-based, Staphylococcus aureus; details: increasing concentrations (1 ×, 4 ×, 16 × MIC); 4 h
Procedure, shortened: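 After centrifugation (12 000×g, 10 min, 4 °C) and 0.22 μm filtration, supernatant protein was determined by BCA assay at 562 nm. Vehicle controls; technical triplicates.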

[23] = system: S. aureus ATCC 29213; assay: DNA leakage; assay type: cell-based, Staphylococcus aureus; details: increasing concentrations (1 ×, 4 ×, 16 × MIC); 4 h
Procedure, shortened: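 Cells were pelleted (12 000×g, 10 min, 4 °C) and the supernatant passed through a 0.22 μm filter. Extracellular DNA was measured as A260 by microvolume spectrophotometry. Vehicle controls; technical triplicates.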

[24] = Plasma protein binding, equilibrium dialysis; assay type: in vitro ADME; details: Sprague-Dawley, rat
Procedure, shortened: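 Equilibrium dialysis: bags holding 0.5 mL of blank Sprague–Dawley rat plasma were placed in 40 mL of PBS containing test compound at 30 μM. Incubation was 24 h at 37 °C with shaking at 100 rpm. Both compartments were assayed by HPLC. Binding % = (A − B)/A, where A is the total concentration inside the bag and B the free concentration in the dialysate. Nonspecific binding controls; triplicate.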

Row | Compound | MIC [1] [µg/mL] | MIC [2] [µg/mL] | activity against B. subtilis ATCC6633 [4] | activity against B. cereus CMCC63303 [5] | activity against L. monocytogenes CICC21662 [6] | activity against E. faecalis ATCC29212 [7] | activity against S. aureus LN38 [8] | also measured
1 | CCN(CC)c1ccc(C=Nc2cc(C)ccc2O)c(O)c1 [D9, 2-((4-(diethylamino)-2-hydroxybenzylidene)amino)-4-methylphenol] | > 256 | > 256 | – | – | – | – | – | –
2 | CCN(CC)c1ccc(C=Nc2cc(C)c(Br)cn2)c(O)c1 [D10, 2-(((5-bromo-4-methylpyridin-2-yl)imino)methyl)-5-(diethylamino)phenol] | > 256 | > 256 | – | – | – | – | – | –
3 | CCN(CC)c1ccc(C=NNC(=O)c2ccccn2)c(O)c1 [D5, N′-(4-(diethylamino)-2-hydroxybenzylidene)picolinohydrazide] | – | 8 (≈ 25.6 µM) | 16 | 8 | 8 | 8 | 16 | Minimum inhibitory concentration (MIC), E. coli ATCC 25922 [3]: >256 µg/mL; viability at 24 h, 256 μg mL^−1 [9]: > 85%; viability at 24 h, 256 μg mL^−1 [10]: > 85%; hemolysis at 256 μg mL^−1 ([11]; 256 μg mL^−1): no significant hemolysis; hemolytic activity against rabbit RBCs ([11]; 2 to 256 μg mL^−1, 4% rabbit RBCs, 37 °C): no hemolytic activity; time to complete eradication of bacteria ([12]; 8 × MIC): ≤ 10 h; eradication of bacterial colonies ([12]; S. aureus ATCC 29213, 8 × MIC (64 μg mL^−1), within 10 hours): > 99.9%; increase of MIC after serial passage [13]: 16 fold; suppression of biofilm formation [14]: > 95%; clearance of mature biofilms [15]: > 95%; lowest concentration at which TNF-α suppression emerges ([16]; LPS-stimulated RAW 264.7): 8 µg/mL; inhibition at 128 µg/mL ([16]; Mus musculus, RAW264.7, read-out: inhibition of TNF-α release): 40%; inhibition at 128 µg/mL [17]: 46%; inhibition at 128 µg/mL [18]: 39%; reduction of nitric oxide (NO) synthesis [19]: 53%; membrane permeabilization (PI uptake) [20]: near-complete PI uptake; membrane depolarization (DiOC2(3) red/green fluorescence ratio) [21]: significant decrease; leakage of proteins into culture medium [22]: dose-dependent efflux; leakage of DNA into culture medium [23]: dose-dependent efflux; fraction unbound at 24 h, 30 μM [24]: 0.134
4 | CCN(CC)c1ccc(C=NNC(=O)c2ccncc2)c(O)c1 [D2, N′-(4-(diethylamino)-2-hydroxybenzylidene)isonicotinohydrazide] | > 256 | > 256 | – | – | – | – | – | –
5 | CN[C@H](CC(C)C)C(=O)N[C@H]1C(=O)N[C@@H](CC(N)=O)C(=O)N[C@H]2C(=O)N[C@H]3C(=O)N[C@H](C(=O)N[C@H](C(=O)O)c4cc(O)cc(O)c4-c4cc3ccc4O)[C@H](O)c3ccc(c(Cl)c3)Oc3cc2cc(c3O[C@@H]2O[C@H](CO)[C@@H](O)[C@H](O)[C@H]2O[C@H]2C[C@](C)(N)[C@H](O)[C@H](C)O2)Oc2ccc(cc2Cl)[C@H]1O [Vancomycin] | 1 (≈ 0.69 µM) | 2 (≈ 1.38 µM) | 1 | 1 | 1 | 2 | 1 | –
6 | CCN(CC)c1ccc(C=NNC(=O)c2ccc(C)cc2)c(O)c1 [D3, N′-(4-(diethylamino)-2-hydroxybenzylidene)-4-methylbenzohydrazide] | > 256 | > 256 | – | – | – | – | – | –
7 | CCN(CC)c1ccc(C=NNC(=O)c2ccccc2)c(O)c1 [D1, N′-(4-(diethylamino)-2-hydroxybenzylidene)benzohydrazide] | > 256 | > 256 | – | – | – | – | – | –
8 | CCN(CC)c1ccc(C=O)c(O)c1 [C, 4-(diethylamino)-2-hydroxybenzaldehyde] | > 256 | > 256 | >256 | >256 | >256 | >256 | >256 | Minimum inhibitory concentration (MIC), S. aureus MRSA2 ([2]; clinically isolated methicillin-resistant S. aureus MRSA2, 16–24 h): >256 µg/mL
